Tests used:
[1] = biological target: T1, Retinal dehydrogenase 2 (Gallus gallus) (UniProt O93344); assay: Inhibition of N-terminal His6-tagged recombinant chick RALDH2 expressed in Escherichia coli BL21(DE3) cells at 25 nM using RAL as substrate assessed as remaining activity preincubated for 20 mins followed by compound washout by ultrafiltration and subsequent addition of substrate and measured after 30 mins in presence of NADH by fluorescence assay (reference value: 100.0 +/- 11.57%)
T1 sequence (whole entry): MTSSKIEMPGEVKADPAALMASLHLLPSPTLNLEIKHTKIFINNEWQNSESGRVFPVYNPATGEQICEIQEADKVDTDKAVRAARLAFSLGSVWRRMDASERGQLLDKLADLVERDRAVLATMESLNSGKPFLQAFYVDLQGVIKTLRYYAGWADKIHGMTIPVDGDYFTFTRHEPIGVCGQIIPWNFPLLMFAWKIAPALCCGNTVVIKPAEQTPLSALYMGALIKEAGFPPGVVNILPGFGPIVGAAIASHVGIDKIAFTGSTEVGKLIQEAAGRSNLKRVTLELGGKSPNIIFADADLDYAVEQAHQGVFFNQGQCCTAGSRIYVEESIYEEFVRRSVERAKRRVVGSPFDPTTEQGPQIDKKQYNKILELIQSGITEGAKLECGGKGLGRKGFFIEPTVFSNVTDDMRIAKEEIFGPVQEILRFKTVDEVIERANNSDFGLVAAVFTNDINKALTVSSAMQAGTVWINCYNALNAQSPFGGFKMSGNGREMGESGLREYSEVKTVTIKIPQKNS
How it was run: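 Chick RALDH2 (91 nM) pre-incubated 20 min with 0–50 nM inhibitor. Unbound inhibitor removed by ultrafiltration before adding 250 μM retinaldehyde and 4 mM NAD+, 30 min at 37°C. NADH measured fluorimetrically. Activity expressed as % of vehicle. Triplicates; one-way ANOVA with Bonferroni test.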

[2] = biological target: T1, Retinal dehydrogenase 2 (Gallus gallus); assay: (§1) Inhibition of N-terminal His6-tagged recombinant chick RALDH2 expressed in Escherichia coli BL21(DE3) cells at 250 nM using RAL as substrate assessed as remaining activity preincubated for 5 mins followed by all-trans-retinaldehyde and substrate addition measured after 30 mins in presence of NAD+ by fluorescence assay
How it was run: (§2)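 Chick RALDH2 (91 nM) pre-incubated with 250 nM inhibitor for 0–80 min at 37°C, alone or with 250 μM retinaldehyde or 250 μM NAD+. Reaction then started with the missing substrate and/or cofactor (250 μM retinaldehyde, 4 mM NAD), 30 min at 37°C. Fluorimetric NADH; % activity remaining. Triplicates.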

[3] = biological target: T1, Retinal dehydrogenase 2 (Gallus gallus); assay: as §1, with “for 40” for “for 5”; how it was run: as §2
Retinal dehydrogenase 2 [4] = biological target: T2, Retinal dehydrogenase 2 (Gallus gallus, UniProt O93344); assay: Inhibition of N-terminal His6-tagged recombinant chick RALDH2 expressed in Escherichia coli BL21(DE3) cells up to 500 nM using RAL as substrate preincubated up to 40 mins followed by substrate addition and measured after 30 mins in presence of NADH by fluorescence assay
T2 sequence (O93344 whole entry): T1 sequence (whole entry)
How it was run: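 Chick RALDH2 pre-incubated 10, 20 and 40 min with 0–500 nM inhibitor, then assayed with retinaldehyde/NAD+ by fluorimetric NADH. kobs taken from linear regression of log % activity remaining versus pre-incubation time. KI and kinact obtained by nonlinear regression of kobs versus inhibitor concentration.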

HEK293 = assay: Cytotoxicity against doxycycline-inducible chicken RALDH2 expressing HEK293 cells by measuring ATP production after 24 hrs by CelTiter-Glo assay; format: cell-based; details: Homo sapiens, HEK293, 24 h
How it was run: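 (Dox)RALDH2-eGFP HEK293 cells seeded at 10,000/well in DMEM + 10% FBS for 24 h, then switched to DMEM with 0.1% FBS containing 0–50 μM compound in DMSO (<0.5%) for 24 h at 37°C, 5% CO2. ATP read by luminescence and expressed as % of vehicle (0.5% DMSO) control. Two experiments, n = 5 per concentration.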

[5] = biological target: T1, Retinal dehydrogenase 2 (Gallus gallus); assay: Inhibition of chick RALDH2 expressed in doxycycline-inducible HEK293 cells assessed as inhibition of ATRA synthesis at 0.05 uM after 24 hrs in presence of […]; format: cell-based
[6] = biological target: T1, Retinal dehydrogenase 2 (Gallus gallus); assay: Inhibition of chick RALDH2 expressed in doxycycline-inducible HEK293 cells assessed as inhibition of ATRA synthesis at 2 uM after 24 hrs in presence of ATRA and NAD+; format: cell-based
Retinal dehydrogenase 2 [7] = biological target: T2, Retinal dehydrogenase 2; assay: Inhibition of chick RALDH2 expressed in doxycycline-inducible HEK293 cells assessed as inhibition of ATRA synthesis after 24 hrs in presence of […]; format: cell-based
[8] = biological target: T1, Retinal dehydrogenase 2 (Gallus gallus); assay: Inhibition of RALDH2 in living intact choroid isolated from 4 day recovering chick eyes assessed as inhibition of ATRA synthesis at 1 uM after 24 hrs in presence of […]
Retinal dehydrogenase 2 [9] = biological target: T2, Retinal dehydrogenase 2; assay: Inhibition of RALDH2 in living intact choroid isolated from 4 day recovering chick eyes assessed as inhibition of ATRA synthesis after 24 hrs in presence of […]
Gallus gallus = organism: Gallus gallus; assay: Inhibition of N-terminal His6-tagged recombinant chick RALDH3 expressed in Escherichia coli BL21(DE3) cells at 250 nM using RAL as substrate assessed as Km preincubated for 20 mins followed by substrate addition and measured after 30 mins in presence of NADH by fluorescence assay (reference value: 84.45 +/- 30.99 microM)
[10] = biological target: T1, Retinal dehydrogenase 2 (Gallus gallus); assay: Inhibition of RALDH2 in choroidal cytosol fraction from control chick assessed as inhibition of ATRA synthesis at 0.1 to 6 uM pre-incubated for 20 mins followed by […] addition and measured after 30 mins by HPLC analysis
[11] = biological target: T3, Retinal dehydrogenase 2 (Homo sapiens) (UniProt O94788); assay: Inhibition of RALDH2 (unknown origin) […] assessed as time dependence ratio (kinact/KI)
T3 sequence (whole entry): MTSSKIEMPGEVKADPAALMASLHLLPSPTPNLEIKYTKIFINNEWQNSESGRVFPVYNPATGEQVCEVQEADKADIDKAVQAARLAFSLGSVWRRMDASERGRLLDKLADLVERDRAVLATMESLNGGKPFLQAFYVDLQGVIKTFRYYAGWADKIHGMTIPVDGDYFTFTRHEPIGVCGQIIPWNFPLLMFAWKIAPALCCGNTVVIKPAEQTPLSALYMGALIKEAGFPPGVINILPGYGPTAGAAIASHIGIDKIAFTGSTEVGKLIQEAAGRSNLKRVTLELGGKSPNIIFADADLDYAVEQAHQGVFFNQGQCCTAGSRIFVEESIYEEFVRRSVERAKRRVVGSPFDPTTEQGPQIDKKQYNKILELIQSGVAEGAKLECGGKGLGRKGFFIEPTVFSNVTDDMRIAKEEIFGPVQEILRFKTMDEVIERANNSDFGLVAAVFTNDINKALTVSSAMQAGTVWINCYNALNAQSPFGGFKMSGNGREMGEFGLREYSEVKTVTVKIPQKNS

CC1=C(/C=C/C(C)=C/C=C/C(C)=C/C(=O)C(Cl)Cl)C(C)(C)CCC1 was tested, and the Activity [1] was 33%, the Activity [2] was 39.2% and the Activity [3] was 16.3%. It also gave a Ki (Retinal dehydrogenase 2 [4]) of 128 nM, an IC50 (HEK293) of 3090 nM and an inhibition [5] of 42%. For the same molecule, the inhibition [6] was 93%, the IC50 (Retinal dehydrogenase 2 [7]) was 187 nM and the inhibition [8] was 42%. For the same molecule, the EC50 (Retinal dehydrogenase 2 [9]) was 120 nM, the Km (Gallus gallus) was 46.1 µM and the inhibition [10] was 92 to 99%. It also gave a kinact/KI [11] of 1550 to 233000 M⁻¹ s⁻¹.
